Reference: ChEMBL document CHEMBL1141286, “Benzochromenones from the marine crinoid Comantheria rotula inhibit hypoxia-inducible factor-1 (HIF-1) in cell-based reporter assays and differentially suppress the growth of certain tumor cell lines” (J Nat Prod, 2007)
Activity calls are given as the source filed them. The rule behind the calls is not given here.

Assays:
T47D [1] = assay: Inhibition of 1,10-phenanthroline-induced VEGF protein secretion in human T47D cells at 10 uM after 16 hrs by ELISA; assay type: functional, cell-based
Procedure, shortened: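 T47D cells stimulated with 1,10-phenanthroline, compound at 10 μM; secreted VEGF in conditioned media by ELISA, normalized to cell-lysate protein.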

K562 = assay: Growth inhibition of human K562 cells; assay type: functional
NCI-H226 = assay: Growth inhibition of human NCI-H226 cells; assay type: functional
NCI-H23 = assay: Growth inhibition of human NCI-H23 cells; assay type: functional
NCI-H322M = assay: Growth inhibition of human NCI-H322M cells; assay type: functional
NCI-H460 = assay: Growth inhibition of human NCI-H460 cells; assay type: functional
NCI-H522 = assay: Growth inhibition of human NCI-H522 cells; assay type: functional
COLO 205 = assay: Growth inhibition of human COLO205 cells; assay type: functional
HCC 2998 = assay: Growth inhibition of human HCC2998 cells; assay type: functional
HCT-15 = assay: Growth inhibition of human HCT15 cells; assay type: functional
HT-29 = assay: Growth inhibition of human HT29 cells; assay type: functional
SF-268 = assay: Growth inhibition of human SF268 cells; assay type: functional
SF-295 = assay: Growth inhibition of human SF295 cells; assay type: functional
SF-539 = assay: Growth inhibition of human SF539 cells; assay type: functional
SNB-19 = assay: Growth inhibition of human SNB19 cells; assay type: functional
SNB-75 = assay: Growth inhibition of human SNB75 cells; assay type: functional
LOX IMVI = assay: Growth inhibition of human LOXIMVI cells; assay type: functional
Malme-3M = assay: Growth inhibition of human MALME-3M cells; assay type: functional
M14 = assay: Growth inhibition of human M14 cells; assay type: functional
SK-MEL-2 = assay: Growth inhibition of human SK-MEL2 cells; assay type: functional
SK-MEL-5 = assay: Growth inhibition of human SK-MEL5 cells; assay type: functional
UACC-257 = assay: Growth inhibition of human UACC257 cells; assay type: functional
[2] = Growth inhibition of human OVACAR3 cells; assay type: functional
OVCAR-4 = assay: Growth inhibition of human OVACAR4 cells; assay type: functional
OVCAR-8 = assay: Growth inhibition of human OVACAR8 cells; assay type: functional
IGROV-1 = assay: Growth inhibition of human IGROV1 cells; assay type: functional
786-0 = assay: Growth inhibition of human 786-0 cells; assay type: functional
ACHN = assay: Growth inhibition of human ACHN cells; assay type: functional
CAKI-1 = assay: Growth inhibition of human CAKI1 cells; assay type: functional
RXF 393 = assay: Growth inhibition of human RXF393 cells; assay type: functional
SN12C = assay: Growth inhibition of human SN12C cells; assay type: functional
TK-10 = assay: Growth inhibition of human TK10 cells; assay type: functional
UO-31 = assay: Growth inhibition of human UO31 cells; assay type: functional
DU-145 = assay: Growth inhibition of human DU145 cells; assay type: functional
MCF7 = assay: Growth inhibition of human MCF7 cells; assay type: functional
NCI/ADR-RES = assay: Growth inhibition of human NCI/ADR-RES cells; assay type: functional
T47D [3] = assay: Growth inhibition of human T47D cells; assay type: functional
CCRF-CEM = assay: Growth inhibition of human CCRF-CEM cells; assay type: functional
[4] = target: Hypoxia inducible factors; HIF-1-alpha, HIF-2-alpha (Homo sapiens, UniProt Q16665+Q99814); assay: Inhibition of HIF1 activation in human T47D cells by TK-luciferase assay; assay type: cell-based
Procedure, shortened: (§1)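 HIF-1 reporter (pHRE-TK-Luc) assays in transfected PC-3 or T47D cells; HIF-1 induced by hypoxia or by the hypoxia mimetic 1,10-phenanthroline (10 μM); compounds at half-log concentrations; luciferase activity measured; IC50 from experiments in triplicate.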

[5] = Inhibition of 1,10-phenanthroline-induced HIF1 activation in PC3 cells by TK-luciferase assay; assay type: cell-based; conditions: Homo sapiens, PC-3; procedure, shortened: as §1
[6] = Inhibition of HIF1 activation in PC3 cells by TK-luciferase assay; assay type: cell-based; conditions: Homo sapiens, PC-3; procedure, shortened: as §1
[7] = read-out: Log LC50 (the source's name) (converted)

Compound: CCCc1cc(=O)c2c(OC)c3c(OC)cc(O)c(Oc4c(O)cc(OC)c5c(OC)c6c(=O)cc(CCC)oc6cc45)c3cc2o1
- Activity (T47D [1]): inactive
- GI50 (K562): 4.79 µM
- CC50 (K562; [7]): 58.9 µM
- TGI (K562; read-out: Log TGI (converted)): 14.8 µM
- GI50 (NCI-H226): 16.2 µM
- CC50 (NCI-H226; [7]): 79.4 µM
- TGI (NCI-H226; read-out: Log TGI (converted)): 35.5 µM
- GI50 (NCI-H23): 2.45 µM
- CC50 (NCI-H23; [7]): 33.9 µM
- TGI (NCI-H23; read-out: Log TGI (converted)): 6.92 µM
- GI50 (NCI-H322M): 13.5 µM
- CC50 (NCI-H322M; [7]): 55 µM
- TGI (NCI-H322M; read-out: Log TGI (converted)): 27.5 µM
- GI50 (NCI-H460): 10.7 µM
- CC50 (NCI-H460; [7]): 89.1 µM
- TGI (NCI-H460; read-out: Log TGI (converted)): 30.9 µM
- GI50 (NCI-H522): 6.61 µM
- CC50 (NCI-H522; [7]): 60.3 µM
- TGI (NCI-H522; read-out: Log TGI (converted)): 21.9 µM
- GI50 (COLO 205): 10 µM
- CC50 (COLO 205; [7]): 57.5 µM
- TGI (COLO 205; read-out: Log TGI (converted)): 24 µM
- GI50 (HCC 2998): 13.5 µM
- CC50 (HCC 2998; [7]): 56.2 µM
- TGI (HCC 2998; read-out: Log TGI (converted)): 27.5 µM
- GI50 (HCT-15): 7.41 µM
- CC50 (HCT-15; [7]): 47.9 µM
- TGI (HCT-15; read-out: Log TGI (converted)): 20.4 µM
- GI50 (HT-29): 13.2 µM
- CC50 (HT-29; [7]): 79.4 µM
- TGI (HT-29; read-out: Log TGI (converted)): 32.4 µM
- GI50 (SF-268): 12.6 µM
- LC50 (SF-268): 66.1 µM
- TGI (SF-268; read-out: Log TGI (converted)): 28.8 µM
- GI50 (SF-295): 5.13 µM
- LC50 (SF-295): 50.1 µM
- TGI (SF-295; read-out: Log TGI (converted)): 18.6 µM
- GI50 (SF-539): 11.2 µM
- LC50 (SF-539): 50.1 µM
- TGI (SF-539; read-out: Log TGI (converted)): 23.4 µM
- GI50 (SNB-19): 15.8 µM
- LC50 (SNB-19): 55 µM
- TGI (SNB-19; read-out: Log TGI (converted)): 29.5 µM
- GI50 (SNB-75): 2.95 µM
- LC50 (SNB-75): 30.2 µM
- TGI (SNB-75; read-out: Log TGI (converted)): 8.71 µM
- GI50 (LOX IMVI): 3.47 µM
- LC50 (LOX IMVI): 41.7 µM
- TGI (LOX IMVI; read-out: Log TGI (converted)): 11.5 µM
- GI50 (Malme-3M): 7.41 µM
- CC50 (Malme-3M; [7]): 49 µM
- TGI (Malme-3M; read-out: Log TGI (converted)): 20.4 µM
- GI50 (M14): 3.02 µM
- LC50 (50% lethal concentration) (M14): 34.7 µM
- TGI (M14; read-out: Log TGI (converted)): 11.5 µM
- GI50 (SK-MEL-2): 10.7 µM
- LC50 (SK-MEL-2): 61.7 µM
- TGI (SK-MEL-2; read-out: Log TGI (converted)): 25.7 µM
- GI50 (SK-MEL-5): 2.09 µM
- LC50 (SK-MEL-5): 7.08 µM
- TGI (SK-MEL-5; read-out: Log TGI (converted)): 3.8 µM
- GI50 (UACC-257): 3.8 µM
- LC50 (UACC-257): 40.7 µM
- TGI (UACC-257; read-out: Log TGI (converted)): 13.8 µM
- GI50 [2]: 2.19 µM
- CC50 [2, 7]: 57.5 µM
- TGI ([2]; read-out: Log TGI (converted)): 8.71 µM
- GI50 (OVCAR-4): 2.57 µM
- LC50 (OVCAR-4): 37.2 µM
- TGI (OVCAR-4; read-out: Log TGI (converted)): 8.51 µM
- GI50 (OVCAR-8): 4.68 µM
- LC50 (OVCAR-8): 100 µM
- TGI (OVCAR-8; read-out: Log TGI (converted)): 53.7 µM
- GI50 (IGROV-1): 10.2 µM
- CC50 (IGROV-1; [7]): 57.5 µM
- TGI (IGROV-1; read-out: Log TGI (converted)): 24 µM
- GI50 (786-0): 9.33 µM
- LC50 (786-0): 49 µM
- TGI (786-0; read-out: Log TGI (converted)): 21.9 µM
- GI50 (ACHN): 7.08 µM
- CC50 (ACHN; [7]): 45.7 µM
- TGI (ACHN; read-out: Log TGI (converted)): 20 µM
- GI50 (CAKI-1): 11 µM
- LC50 (CAKI-1): 47.9 µM
- TGI (CAKI-1; read-out: Log TGI (converted)): 22.9 µM
- GI50 (RXF 393): 1.62 µM
- LC50 (RXF 393): 30.2 µM
- TGI (RXF 393; read-out: Log TGI (converted)): 5.62 µM
- GI50 (SN12C): 2.09 µM
- LC50 (SN12C): 14.1 µM
- TGI (SN12C; read-out: Log TGI (converted)): 4.79 µM
- GI50 (TK-10): 17 µM
- LC50 (TK-10): 57.5 µM
- TGI (TK-10; read-out: Log TGI (converted)): 31.6 µM
- GI50 (UO-31): 6.61 µM
- LC50 (UO-31): 45.7 µM
- TGI (UO-31; read-out: Log TGI (converted)): 19.5 µM
- GI50 (DU-145): 6.03 µM
- CC50 (DU-145; [7]): 43.7 µM
- TGI (DU-145; read-out: Log TGI (converted)): 18.6 µM
- GI50 (MCF7): 3.31 µM
- LC50 (MCF7): 100 µM
- TGI (MCF7; read-out: Log TGI (converted)): 10 µM
- GI50 (NCI/ADR-RES): 6.76 µM
- LC50 (concentration killing 50% of cells) (NCI/ADR-RES): 100 µM
- TGI (NCI/ADR-RES; read-out: Log TGI (converted)): 67.6 µM
- GI50 (T47D [3]): 3.63 µM
- LC50 (T47D [3]): 91.2 µM
- TGI (T47D [3]; read-out: Log TGI (converted)): 12.9 µM
- GI50 (CCRF-CEM): 2.34 µM
- LC50 (CCRF-CEM): > 100 µM
- TGI (CCRF-CEM; read-out: Log TGI (converted)): 14.1 µM
- IC50 [4]: 7.3 µM
- IC50 [5]: 3.9 µM
- IC50 [6]: 10 µM
